ChEMBL document CHEMBL1782026, “Synthesis and biological evaluation of 1α,25-dihydroxyvitamin D(3) analogues hydroxymethylated at C-26” (2011)
Calls of active or inactive are those of the source. The rule behind the calls is not given here.

How the values were obtained:
[1] = biological target: T1, Vitamin D3 receptor (Homo sapiens) (UniProt P11473); assay: Transactivation of human VDR transfected in human SW480-ADH cells assessed as vitamin D response element-mediated transcriptional activity measured 48 hrs post infection by luciferase reporter gene assay; format: cell-based
T1 sequence (whole entry): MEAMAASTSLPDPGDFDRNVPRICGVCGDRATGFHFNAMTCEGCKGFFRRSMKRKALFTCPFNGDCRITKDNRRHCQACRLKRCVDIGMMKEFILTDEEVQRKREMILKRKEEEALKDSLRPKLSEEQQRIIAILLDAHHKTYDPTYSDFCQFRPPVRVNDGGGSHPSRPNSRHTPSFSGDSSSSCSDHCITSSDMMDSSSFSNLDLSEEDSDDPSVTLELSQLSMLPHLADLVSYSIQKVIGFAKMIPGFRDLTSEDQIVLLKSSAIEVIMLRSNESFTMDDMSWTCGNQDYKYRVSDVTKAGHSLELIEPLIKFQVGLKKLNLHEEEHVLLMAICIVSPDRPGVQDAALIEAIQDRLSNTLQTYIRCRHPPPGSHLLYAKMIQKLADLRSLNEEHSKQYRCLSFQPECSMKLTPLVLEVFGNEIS
Outline: (§1)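 SW480-ADH cells, transfected in triplicate (JetPEI) with 4VDRE-DR3-tk-LUC reporter, four tandem consensus DR3 VDREs upstream of HSV tk promoter. Treated with graded concentrations in charcoal-treated FCS medium, read at 8 or 48 h. Firefly luciferase normalized to Renilla by dual luciferase assay; mean ± SD, n = 3.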

[2] = biological target: T1, Vitamin D3 receptor (Homo sapiens); assay: Transactivation of human VDR transfected in human SW480-ADH cells assessed as vitamin D response element-mediated transcriptional activity measured 8 hrs post infection by luciferase reporter gene assay; format: cell-based; outline: as §1
SW480-ADH [3] = assay: Induction of differentiation of human SW480-ADH cells to adhesive epithelial phenotype at 10^-7 M after 48 hrs by phase-contrast microscopy; format: functional, cell-based
Outline: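 SW480-ADH cells in RPMI/10% FCS were exposed for 48 h to 10^-7 M compound or vehicle in charcoal-treated FCS medium. Adhesive epithelial morphology was judged by phase-contrast microscopy; a representative experiment is shown.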

SW480-ADH [4] = assay: Induction of E-cadherin expression in human SW480-ADH cell at 10^-7 M after 48 hrs by Western blot analysis; format: functional, cell-based
Outline: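 SW480-ADH cells grown in RPMI with 10% FCS, GlutaMAX and penicillin/streptomycin. Treated 48 h at 10^-7 M in charcoal-treated FCS medium; controls received matching vehicle. Anti-E-cadherin Western blot with β-tubulin as loading control and ECL detection. Values are mean fold-increase from two experiments.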

MCF7 [5] = assay: Antiproliferative activity against human MCF7 cells assessed as DNA level at 100 nM measured after 6 days by calorimetric analysis; format: functional; conditions: MCF7, 144 h, read-out: GI
Outline: (§2)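 MCF-7 cells in DMEM F12 with 5% FBS at 37 °C, 5% CO2, seeded at 100 000 cells/well in six-well plates. After 24 h, treated in triplicate for 6 days with graded doses or 0.1% ethanol vehicle; medium and ligand replaced every other day. DNA content by Burton assay, expressed as percent of vehicle control; three independent experiments, mean ± SD.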

MCF7 [6] = assay: Antiproliferative activity against human MCF7 cells assessed as DNA level at 1 nM measured after 6 days by calorimetric analysis; format: functional; conditions: MCF7, 144 h, read-out: GI; outline: as §2
MCF7 [7] = assay: Antiproliferative activity against human MCF7 cells assessed as DNA level measured after 6 days by calorimetric analysis; format: functional, cell-based; outline: as §2
MCF7 [8] = assay: Antiproliferative activity against human MCF7 cells assessed as DNA level at 10 nM measured after 6 days by calorimetric analysis; format: functional; conditions: MCF7, 144 h, read-out: GI; outline: as §2
[9] = biological target: T1, Vitamin D3 receptor (Homo sapiens); assay: Transactivation of human VDR transfected in african green monkey COS7 cells after 24 hrs by luciferase reporter gene assay; format: cell-based; conditions: COS-7
Outline: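 Transfected 16 h (Polyfect) with 62.5 ng WT VDR expression plasmid and 125 ng rat 24-hydroxylase promoter VDRE-luciferase. Then treated 24 h with graded concentrations in DMEM with 1% bovine growth serum, lysed, and assayed by dual luciferase; ±SD.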

SMILES | Activity [1] | Activity [2] | Activity (SW480-ADH [3]) | Activity (SW480-ADH [4]) | inhibition of growth at 0.1 µM (MCF7 [5]) [%] | inhibition of growth at 0.001 µM (MCF7 [6]) [%] | growth inhibition (GI) (MCF7 [7]) | inhibition of growth at 0.01 µM (MCF7 [8]) [%] | Activity [9]
C=C1/C(=C\C=C2/CCC[C@]3(C)[C@@H]([C@H](C)CCC[C@@](C)(O)CCO)CC[C@@H]23)C[C@@H](O)C[C@@H]1O | Dose-dependent effect | Dose-dependent effect | Active | Active | 53 | – | – | – | –
C=C1/C(=C\C=C2/CCC[C@]3(C)[C@@H]([C@H](C)CCCC(C)(C)O)CC[C@@H]23)C[C@@H](O)C[C@@H]1O [CALCITRIOL] | – | – | – | – | 66 | 15 | Dose-dependent effect | 50 | –
C=C1/C(=C\C=C2/CCC[C@]3(C)[C@@H]([C@H](C)CCC[C@@](C)(O)[C@@H](C)CO)CC[C@@H]23)C[C@@H](O)C[C@@H]1O | Dose-dependent effect | Dose-dependent effect | Active | Active | 65 | – | – | – | Active
